Assay outcomes as filed in PubChem.
Most compounds without a hit are left out; they make up all but 2.3% or so of the library.
TRPC4 PAM = allosterically enhances the mouse TRPC4 cation channel; AID 2227; Q9QUQ5; HEK293 TRPC4beta/mu-opioid, DAMGO EC20, Fluo-4 Ca2+ flux; stronger effect = higher value; B-score at 10 µM; hit rate 0.42% among 310,000;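 active means B-score of calcium response area above 5 SD of library B-scores, with initial fluorescence ratio within 5 SD of library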;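 further: B-score of integrated fluorescence ratio over time as area under calcium response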
Target sequence (Q9QUQ5 whole entry, looked up): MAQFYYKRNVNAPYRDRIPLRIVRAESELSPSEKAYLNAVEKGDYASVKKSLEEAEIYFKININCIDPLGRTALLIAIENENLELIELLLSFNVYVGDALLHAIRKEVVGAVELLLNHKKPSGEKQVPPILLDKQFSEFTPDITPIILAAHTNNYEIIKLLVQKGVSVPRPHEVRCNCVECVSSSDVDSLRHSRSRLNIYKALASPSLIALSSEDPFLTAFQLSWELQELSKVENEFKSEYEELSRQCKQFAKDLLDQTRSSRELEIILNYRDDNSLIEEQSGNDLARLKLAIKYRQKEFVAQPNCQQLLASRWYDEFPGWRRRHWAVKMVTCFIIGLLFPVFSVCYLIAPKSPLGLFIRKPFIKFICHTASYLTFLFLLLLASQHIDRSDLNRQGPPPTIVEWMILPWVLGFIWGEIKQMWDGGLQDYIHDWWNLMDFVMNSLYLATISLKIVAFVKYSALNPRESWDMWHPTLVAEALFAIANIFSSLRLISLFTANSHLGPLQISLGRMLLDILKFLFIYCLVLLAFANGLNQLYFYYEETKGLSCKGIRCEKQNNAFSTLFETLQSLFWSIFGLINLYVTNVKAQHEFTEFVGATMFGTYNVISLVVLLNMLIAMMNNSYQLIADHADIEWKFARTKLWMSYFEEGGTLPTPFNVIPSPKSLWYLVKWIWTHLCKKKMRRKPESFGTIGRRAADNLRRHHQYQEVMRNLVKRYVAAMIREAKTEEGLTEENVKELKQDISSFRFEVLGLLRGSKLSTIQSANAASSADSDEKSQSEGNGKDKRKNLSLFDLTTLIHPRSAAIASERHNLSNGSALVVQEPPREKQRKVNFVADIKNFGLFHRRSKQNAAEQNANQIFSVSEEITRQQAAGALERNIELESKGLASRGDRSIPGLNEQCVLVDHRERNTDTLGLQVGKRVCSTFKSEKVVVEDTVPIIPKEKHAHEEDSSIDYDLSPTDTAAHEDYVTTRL
TRPC6 inh = inhibitors of mouse TRPC6 channel; B-score at 10 µM; Q61143; HEK293-TRPC6, membrane potential dye, ACh-evoked depolarization; stronger effect = lower value; hit rate 1.1% among 310,000;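 active means B-score under library mean minus 3 SD, initial fluorescence not abnormally high, positive integrated signal ratio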;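 further: B-score derived from integrated fluorescence ratio over the kinetic read; more negative B-score means stronger inhibition of depolarization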
TRPC4 inh = blocks the mouse TRPC4 cation channel | HEK293 TRPC4beta/mu-opioid, DAMGO-evoked Fluo4 calcium flux; stronger effect = lower value | B-score at 10 µM | hit rate 0.39% among 300,000 | AID 2247;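 active means B-score over 3 SD under the library average, no early fluorescence shift, positive overall ratio signal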
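Assay system: TRPC4beta/mu-opioid receptor HEK293 cell line; compound dosing: single concentration per test compound; detection: Fluo4 Ca2+ flux fluorescence; evaluation: per-well B score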
TRPC6 act = mouse TRPC6 channel activation; AID 2550; B-score at 10 µM; hit rate 0.13% among 310,000; Q61143; HEK293-TRPC6 membrane potential dye fluorescence; stronger effect = higher value;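 active means B-score of the integrated fluorescence ratio above library mean plus 3 SD, and starting fluorescence ratio within library mean plus 5 SD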;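 further: higher score means more depolarization so channel activation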
TRPC4 act = opens the mouse TRPC4 cation channel; Q9QUQ5; HEK293 TRPC4beta/mu-opioid, Fluo4 calcium fluorescence; stronger effect = higher value; B-score at 10 µM; hit rate 0.49% among 310,000; AID 2237;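 active means B-score above 5 SD of library B-scores, and initial fluorescence ratio not above library mean plus 5 SD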;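 further: positive B-score marks a calcium rise read as TRPC4 activation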
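Material: TRPC4beta and mu-opioid receptor HEK293 stable cells | Incubation: 45 min room-temperature Fluo4 loading, 110 s read | Detection: Kinetic Fluo4 calcium fluorescence | Measure: Integrated baseline-normalised fluorescence ratio, converted to per-well B score | Benchmarks: Low control buffer alone, high control maximal DAMGO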
TRPC4 spec 2 = mouse TRPC4 off-target activity of TRPC6 inhibitors, second screen; shares compounds with TRPC6 inh; HEK293 TRPC4/MOR, membrane potential dye fluorescence; channel activated by saturating DAMGO dose; inhibition, % at 10 µM; hit rate 42% among 920; AID 2776;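 active means compounds whose fluorescence signal differed from control wells by over 3 SD, either direction, in both duplicate plates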
TRPC4 spec = selectivity of TRPC6 inhibitors: effect on mouse TRPC4; shares compounds with TRPC6 inh; HEK293 TRPC4/mu-opioid, membrane potential fluorescence; activity change, negative = inhibition, % at 10 µM; hit rate 61% among 920; AID 2777;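 active means rise or fall in signal beyond 3 SD of buffer-only wells in both replicate plates, either sign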;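 further: integrated kinetic ratio of fluorescence range over baseline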
HEK293 MPD ctr 2-1 = parental HEK293 nonspecific activity of TRPC6 inhibitors, second screen | signal change vs control, % at 10 µM | hit rate 31% among 920 | parental HEK293 membrane potential dye fluorescence; maximal acetylcholine challenge after compound addition | shares compounds with TRPC6 inh;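 active means membrane potential signal moving either way by over 3 SD of the maximum-effect control, in both duplicate plates, meaning non-specific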
HEK293 MPD ctr-1 = parental HEK293 nonspecific activity of TRPC6 inhibitors. parental HEK293 membrane potential dye fluorescence. membrane potential signal change, % at 10 µM. shares compounds with TRPC6 inh. AID 2780. hit rate 60% among 920;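 active means membrane potential signal shifting up or down by more than 3 SD of buffer-only wells, on both duplicate plates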
HEK293 MPD ctr-2 = checks TRPC6 modulator effects in parental HEK293 cells. shares compounds with TRPC6 inh. membrane potential dye fluorescence. membrane potential signal change, % at 10 µM. hit rate 51% among 2,400. AID 488924;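 active means membrane potential signal moves up or down beyond 5 SD from buffer-only wells, on both duplicate plates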
HEK293 MPD ctr 2-2 = second check of TRPC6 modulator effects in parental HEK293 cells; shares compounds with TRPC6 inh; membrane potential dye fluorescence; after compound, maximal acetylcholine stimulation; inhibition, % at 10 µM; hit rate 14% among 2,400;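 active means membrane potential signal drops by more than 5 SD from the mean control signal, in both duplicate plates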;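 further: plate controls were acetylcholine ECmax control wells for no effect and buffer only wells for full effect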
TRPC4/MOR mod = tests whether TRPC6 modulators also affect mouse TRPC4 | AID 488927 | hit rate 69% among 2,400 | shares compounds with TRPC6 inh | percent change from control (negative = decrease, positive = increase), % at 10 µM | HEK293 TRPC4/mu-opioid, membrane potential fluorescence;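 active means membrane potential signal moved up or down beyond 5 SD of buffer control wells, in both duplicate plates, actives on both sides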;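 further: plate controls were assay buffer wells for no effect and DAMGO maximal-effect wells for full effect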
TRPC4 ctr inh 2 = second selectivity test of TRPC6 modulators against mouse TRPC4; shares compounds with TRPC6 inh; HEK293 TRPC4/mu-opioid, membrane potential dye fluorescence; stimulated with maximal-effect DAMGO; inhibition, % at 10 µM; hit rate 55% among 2,400;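 active means drop in membrane potential signal beyond 5 SD of the control wells in both duplicate plates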;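 further: TRPC4 counter screen for TRPC6 hits run under conditions tuned for TRPC6 not TRPC4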
TRPC6 block conf = mouse TRPC6 inhibitor confirmation | shares compounds with TRPC6 inh | hit rate 43% among 3,300 | inhibition, % at 10 µM | HEK293-TRPC6, membrane potential dye, ACh-evoked depolarization;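 active means fluorescence ratio falls more than 5 SD below the full-stimulation control mean, in both duplicate runs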;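 further: integrated fluorescence ratio of peak minus minimum over baseline after agonist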
TRPC6 act confirm = confirmation of mouse TRPC6 activators; shares compounds with TRPC6 inh; HEK293-TRPC6 membrane potential dye fluorescence, FDSS; activation, % at 10 µM; hit rate 11% among 2,800;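 active means ratio signal rise beyond 5 SD above unstimulated control wells' mean, seen in both duplicate runs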;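 further: plate controls were buffer EC0 wells for no effect and acetylcholine ECmax response for full effect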
Starred values were filed as active, the others as inactive; i = inactive; / = no result given; ! = a repeat was not active.

SMILES | TRPC4 PAM | TRPC6 inh | TRPC4 inh | TRPC6 act | TRPC4 act | HEK293 MPD ctr-2 | HEK293 MPD ctr 2-2 | TRPC4/MOR mod | TRPC4 ctr inh 2 | TRPC6 block conf | TRPC6 act confirm | others
CN1CCN(c2ccccc2NC(=O)c2ccc(Br)o2)CC1 | i | -9.64* | i | i | i | / | / | / | / | 86.7%* | i | TRPC4 spec 2=28.5%*;TRPC4 spec=i;HEK293 MPD ctr 2-1=i;HEK293 MPD ctr-1=i
CN1CCN(/N=C/c2ccc(N(c3ccccc3)c3ccccc3)cc2)CC1 | i | i | i | i | i | / | / | / | / | / | /
CCOC(=O)c1ccc2ncc(C(=O)OCC)c(NCCCN3CCOCC3)c2c1 | i | -6.77* | i | i | i | / | / | / | / | i | i | TRPC4 spec 2=i;TRPC4 spec=-15.6%*;HEK293 MPD ctr 2-1=i;HEK293 MPD ctr-1=-251.0%*
Cc1cc2[nH]c(=O)c(=O)[nH]c2cc1S(=O)(=O)Nc1cccc(C)c1C | i | i | i | i | i | / | / | / | / | / | /
Clc1cccc(-c2nc(NCCCN3CCOCC3)c3ccccc3n2)c1 | i | i | i | i | i | / | / | / | / | / | /
Cc1cc(C)c(C)c(C(=O)C2OC(=O)C(C)(C)C(=O)C2(C)C)c1C (centres undefined) | i | i | i | i | i | / | / | / | / | / | /
CCOC(=O)C(NC(=O)NCc1ccc(OC)cc1)(OCC)C(F)(F)F (centres undefined) | i | i | i | i | i | / | / | / | / | / | /
CN(C)c1cc(NC(=O)CNC(C)(C)CC(C)(C)C)c2ccccc2n1 | i | i | i | i | i | / | / | / | / | / | /
COc1ccc(C(=O)O)cc1S(=O)(=O)N1CCSCC1 | i | i | i | i | i | / | / | / | / | / | /
c1ccc(-c2nc(NCC3CCCO3)c3ccccc3n2)nc1 (centres undefined) | i | i | i | i | i | / | / | / | / | / | /
S=C(NCCN(C1CCCCC1)C1CCCC1)Nc1cccc(Cl)c1 | i | -6.09* | i | i | i | 95.0%* | i | 18.5%* | 70.0%* | 56.5%* | /
O=C(NCCCN1CCOCC1)C1Nc2ccc(OC(F)(F)F)cc2C2C=CCC12 (centres undefined) | i | -9.74* | i | i | i | i | i | i | i | i | i
Cc1ccc(S(=O)(=O)Nc2ccc3c(c2)nc(CCN2CCCCC2)n3C)cc1 | i | i | i | i | i | / | / | / | / | / | /
CCOC(=O)N1CCC(N2Cc3cccc(C(=O)NCc4ccc(OC)cc4)c3C2=O)CC1 | i | -7.73* | i | i | i | / | / | / | / | i | i | TRPC4 spec 2=i;TRPC4 spec=i;HEK293 MPD ctr 2-1=i;HEK293 MPD ctr-1=i
O=C(O)CCC(=O)N1CCN(Cc2ccc3c(c2)OCO3)CC1 | i | -6.83* | i | i | i | / | / | / | / | i | i | TRPC4 spec 2=i;TRPC4 spec=i;HEK293 MPD ctr 2-1=i;HEK293 MPD ctr-1=i
CC(=O)OCCc1[nH]c2ccccc2c1C | i | i | i | i | i | / | / | / | / | / | /
CN1CCN(/N=C/c2ccc(N(C)c3ccccc3)cc2)CC1 | i | -7.14* | i | i | i | i | i | -11.5%* | 56.5%* | 63.0%* | i
Cc1cc(C)n2nc(-c3ccc(Cl)cc3)cc2n1 | i | i | i | i | i | / | / | / | / | / | /
Cc1onc(-c2c(Cl)cccc2Cl)c1C(=O)O/N=C(\C#N)c1c(Cl)cccc1Cl | i | i | i | i | i | / | / | / | / | / | /
CCc1cc(-c2[nH]ncc2-c2ccc3c(c2)OCO3)c(O)cc1O | i | -5.28* | i | i | i | i | i | i | 70.5%* | 65.0%* | i
CCOCCCNC(=S)N1C2CCC1CC(NC(=O)Nc1ccc(C(=O)OCC)cc1)C2 (centres undefined) | i | -7.17* | i | i | i | i | i | i | i | 66.5%* | /
CCOc1ccc(Cl)cc1/C=N/NC(N)=O | i | i | i | i | i | / | / | / | / | / | /
Oc1ccccc1CNc1cccc2cccnc12 | i | i | i | i | i | / | / | / | / | / | /
CCN1CCC[C@H]1CNC(=O)c1c(O)c(Cl)cc(Cl)c1OC | i | -7.36*! | i | i | i | / | / | / | / | i | i | TRPC4 spec 2=i;TRPC4 spec=i;HEK293 MPD ctr 2-1=i;HEK293 MPD ctr-1=i
CCC1CCCCN1CCn1c(=S)[nH]c2cc(OC)c(OC)cc2c1=O (centres undefined) | i | -6.26* | i | i | i | i | i | 10.0%* | 27.5%* | i | i
C/C(=N\OC(=O)c1c(-c2ccccc2Cl)noc1C)c1nccs1 | i | i | i | i | i | / | / | / | / | / | /
CCOc1ccccc1N(CC(=O)Nc1ccc(S(=O)(=O)N2CCOCC2)cc1)S(=O)(=O)c1ccc(Cl)cc1 | i | i | i | i | i | / | / | / | / | / | /
COCCCNC(=O)CCn1nc(-c2ccc(Cl)cc2)ccc1=O | i | -5.24* | i | i | i | i | i | i | i | i | i
CCN(CC)CC(O)Cn1c(-c2cccc(Cl)c2)nc2cc(C)c(C)cc21 (centres undefined) | i | -6.51* | i | i | i | i | i | i | 74.0%* | 63.0%* | i
